Laboratory results taken from ChEMBL document CHEMBL1135888, “Synthesis of new covalently bound kappa-carrageenan-AZT conjugates with improved anti-HIV activities” (J Med Chem, 2002).
Where “and” joins values, the source holds several entries; their conditions need not be identical. Equal values may be shown once.

What was measured:
Homo sapiens = organism: Homo sapiens; assay: % Nucleoside derivatives released after 48 hr of hydrolysis at pH 7.2; format: functional
In short: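 Incubation at 37 °C for 48 h in normal human serum (pH 7.2). Aliquots were quenched in ice-cold methanol and centrifuged, and supernatants were filtered. HPLC used a 20–100% solvent B gradient over 20 min with detection at 267 nm. Percent of AZT and succinate-AZT released was calculated from peak areas.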

[1] = half life required for 50% hydrolysis of compound to AZT upon incubation in NHS; format: ADME, organism-based; settings: human, NHS (human serum)
In short: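 Incubation at 37 °C in normal human serum. Samples were quenched with ice-cold methanol, centrifuged and filtered, then run on HPLC at 267 nm. t1/2 is the time to 50% hydrolysis to AZT.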

MT4 [2] = assay: Concentration required to inhibit the cytopathicity of HIV-1 strain IIIB by 50% in MT-4 cells (expressed in AZT equivalent); format: functional, cell-based; settings: Homo sapiens
In short: (§1)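 MT-4 cells in RPMI 1640 with 10% heat-inactivated FCS, 2 mM L-glutamine, 0.1% bicarbonate and 20 µg/mL gentamicin were infected with HIV-1 IIIB before compound was added. Inhibition of virus-induced cytopathicity was read 5 days after infection.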

MT4 [3] = assay: Concentration required to inhibit the cytopathicity of HIV-1 strain BRU by 50% in MT-4 cells (expressed in AZT equivalent); format: functional, cell-based; settings: Homo sapiens
In short: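 MT-4 cells (3 × 10⁵), cultured in RPMI/10% FCS, were pretreated with compound for 1 h at 37 °C. Cells were then infected with HIV-1 BRU (MOI 0.1 CCID/cell) for 1 h, washed three times and cultured 7 days with or without compound, with medium renewed on day 3. Cytopathicity was scored microscopically, in duplicate. Final DMSO was <2%, with DMSO-matched standard assays.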

MT4 [4] = assay: Concentration required to cause 50% death of uninfected MT-4 cells (expressed in AZT equivalent); format: functional, Homo sapiens
In short: (§2)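 Uninfected MT-4 cells were exposed to compound. Growth was followed and viability measured by trypan blue exclusion, or as viability of mock-infected cells on day 5. CC50 is the concentration giving 50% cell death.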

MT4 [5] = assay: Concentration required to cause 50% death of uninfected MT-4 cells (expressed in k-carrageenan equivalent); format: functional, Homo sapiens; in short: as §2
MT4 [6] = assay: Concentration required to inhibit the cytopathicity of HIV-1 strain IIIB by 50% in MT-4 cells (expressed in k-carrageenan equivalent); format: functional, cell-based; settings: Homo sapiens; in short: as §1

Row | half-life [1] | SMILES | Release (Homo sapiens) | EC50 (MT4 [2]) | EC50 (MT4 [3]) | CC50 (MT4 [4]) | CC50 (MT4 [5]) | CC50 (MT4 [5]; Homo sapiens, MT4, read-out: CC50) | EC50 (MT4 [6])
1 | 1500 min | Cc1cn([C@H]2C[C@H](N=[N+]=[N-])[C@@H](COC(=O)CCC(=O)O)O2)c(=O)[nH]c1=O | 100% | 65 nM | 15 nM | > 50 µM and 130 µM | – | – | –
2 | – | CO[C@H]1O[C@@H]2CO[C@@H]([C@H]1O)[C@H]2O[C@@H]1O[C@H](CO)[C@H](OS(=O)(=O)[O-])[C@H](O[C@H]2O[C@@H]3CO[C@@H]([C@H]2O)[C@H]3O[C@@H]2O[C@H](COC(=O)CCC(=O)OC[C@H]3O[C@@H](n4cc(C)c(=O)[nH]c4=O)C[C@@H]3N=[N+]=[N-])[C@H](OS(=O)(=O)[O-])[C@H](O[C@H]3O[C@@H]4CO[C@@H]([C@H]3O)[C@H]4O[C@@H]3O[C@H](CO)[C@H](OS(=O)(=O)[O-])[C@@H](O[C@H]4O[C@@H]5CO[C@@H]([C@H]4O)[C@H]5O[C@@H]4O[C@H](CO)[C@H](OS(=O)(=O)[O-])[C@H](O[C@H]5O[C@@H]6CO[C@@H]([C@H]5O)[C@H]6O[C@@H]5O[C@H](COC(=O)CCC(=O)OC[C@H]6O[C@@H](n7cc(C)c(=O)[nH]c7=O)C[C@@H]6N=[N+]=[N-])[C@H](OS(=O)(=O)[O-])[C@H](O[C@H]6O[C@@H]7CO[C@@H]([C@H]6O)[C@H]7O[C@@H]6O[C@H](CO)[C@H](OS(=O)(=O)[O-])[C@@H](O[C@H]7O[C@@H]8CO[C@@H]([C@H]7O)[C@H]8O[C@@H]7O[C@H](CO)[C@H](OS(=O)(=O)[O-])[C@H](O[C@H]8O[C@@H]9CO[C@@H]([C@H]8O)[C@H]9O[C@@H]8O[C@H](COC(=O)CCC(=O)OC[C@H]9O[C@@H](n%10cc(C)c(=O)[nH]c%10=O)C[C@@H]9N=[N+]=[N-])[C@H](OS(=O)(=O)[O-])[C@H](O[C@H]9O[C@@H]%10CO[C@@H]([C@H]9O)[C@H]%10O[C@@H]9O[C@H](CO)[C@H](OS(=O)(=O)[O-])[C@H](C)[C@H]9O)[C@H]8O)[C@H]7O)[C@H]6O)[C@H]5O)[C@H]4O)[C@H]3O)[C@H]2O)[C@H]1O.[Na+].[Na+].[Na+].[Na+].[Na+].[Na+].[Na+].[Na+].[Na+] | 39% | 109 nM | – | – | 300 µg/mL | 300 µg/mL | 1.6 µg/mL
3 | – | Cc1cn([C@H]2C[C@H](N=[N+]=[N-])[C@@H](CO)O2)c(=O)[nH]c1=O [ZIDOVUDINE] | – | – | 25 nM | > 100 µM and 42 µM | – | – | –
